The values that follow come from ChEMBL document CHEMBL1146388, “1-Arylpiperazinyl-4-cyclohexylamine derived isoindole-1,3-diones as potent and selective alpha-1a/1d adrenergic receptor ligands” (Bioorg Med Chem Lett, 2007).

Assay [1] has as its target T1, Alpha-1D adrenergic receptor (Homo sapiens, UniProt P25100).
T1 sequence (P25100 whole entry): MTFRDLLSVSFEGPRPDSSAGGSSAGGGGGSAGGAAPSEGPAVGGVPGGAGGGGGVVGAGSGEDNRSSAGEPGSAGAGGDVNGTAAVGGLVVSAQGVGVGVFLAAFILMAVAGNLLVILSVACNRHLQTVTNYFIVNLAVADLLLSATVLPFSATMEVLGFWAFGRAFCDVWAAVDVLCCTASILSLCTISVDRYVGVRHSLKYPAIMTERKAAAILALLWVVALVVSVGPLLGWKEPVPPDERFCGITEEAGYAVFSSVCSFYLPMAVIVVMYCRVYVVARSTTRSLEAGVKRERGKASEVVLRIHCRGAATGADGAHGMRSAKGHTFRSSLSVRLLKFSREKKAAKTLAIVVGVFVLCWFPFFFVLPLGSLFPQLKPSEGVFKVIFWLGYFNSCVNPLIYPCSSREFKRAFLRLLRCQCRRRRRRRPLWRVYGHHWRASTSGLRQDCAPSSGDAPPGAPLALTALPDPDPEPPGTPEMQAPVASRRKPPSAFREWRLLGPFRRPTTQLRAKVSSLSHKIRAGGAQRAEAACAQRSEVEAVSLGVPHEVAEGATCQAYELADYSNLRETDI
As to the kind of experiment: Displacement of [125]HEAT from human adrenergic alpha-1d receptor expressed in COS cells.

The target in assay [2] is T2, Alpha-1B adrenergic receptor (Homo sapiens, UniProt P35368).
T2 sequence (P35368 whole entry): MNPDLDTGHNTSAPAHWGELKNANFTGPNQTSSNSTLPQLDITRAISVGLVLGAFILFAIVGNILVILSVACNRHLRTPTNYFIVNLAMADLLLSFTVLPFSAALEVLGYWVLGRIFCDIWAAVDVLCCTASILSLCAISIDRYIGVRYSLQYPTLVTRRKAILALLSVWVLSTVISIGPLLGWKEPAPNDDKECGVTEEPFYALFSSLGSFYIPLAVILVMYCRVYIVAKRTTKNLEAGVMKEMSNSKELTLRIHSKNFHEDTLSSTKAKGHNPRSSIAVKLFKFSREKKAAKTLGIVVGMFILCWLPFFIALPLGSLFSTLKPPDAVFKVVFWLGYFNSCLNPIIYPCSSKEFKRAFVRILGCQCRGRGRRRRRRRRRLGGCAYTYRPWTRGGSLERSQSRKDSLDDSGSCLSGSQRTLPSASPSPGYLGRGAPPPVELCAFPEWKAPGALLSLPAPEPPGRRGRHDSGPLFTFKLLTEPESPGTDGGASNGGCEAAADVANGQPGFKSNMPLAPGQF
Nature of the assay: Displacement of [125]HEAT from human adrenergic alpha-1b receptor expressed in COS cells.

For assay [3], the target named is T3, Alpha-1A adrenergic receptor (Homo sapiens, UniProt P35348).
T3 sequence (P35348 whole entry): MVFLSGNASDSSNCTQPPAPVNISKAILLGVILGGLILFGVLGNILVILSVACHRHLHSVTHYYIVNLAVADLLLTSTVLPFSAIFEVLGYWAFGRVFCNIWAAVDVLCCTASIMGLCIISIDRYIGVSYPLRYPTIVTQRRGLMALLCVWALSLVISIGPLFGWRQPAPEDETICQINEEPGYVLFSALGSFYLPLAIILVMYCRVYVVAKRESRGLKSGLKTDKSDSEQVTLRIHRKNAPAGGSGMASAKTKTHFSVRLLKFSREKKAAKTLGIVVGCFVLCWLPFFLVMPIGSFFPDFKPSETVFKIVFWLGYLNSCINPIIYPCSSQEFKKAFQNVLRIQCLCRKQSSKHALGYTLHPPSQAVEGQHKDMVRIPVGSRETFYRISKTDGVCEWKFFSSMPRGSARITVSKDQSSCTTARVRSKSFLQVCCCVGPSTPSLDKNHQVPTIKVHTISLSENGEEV
Nature of the assay: Displacement of [125]HEAT from human adrenergic alpha-1a receptor expressed in COS cells.

Assay [4] addresses Adrenergic receptors; alpha-1 A & B (Homo sapiens) (UniProt P35348+P35368). Nature of the assay: Selectivity ratio, Ki for human adrenergic alpha-1b receptor to Ki for human adrenergic alpha-1a receptor. It counts as protein assay. An outline of the steps:
(§1)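 Competition binding against 125I-HEAT on COS cell membranes expressing cloned human α1a-, α1b- or α1d-adrenergic receptor. Affinities are reported as Ki (nM). Selectivity is expressed as Ki(α1b)/Ki(α1a) and Ki(α1b)/Ki(α1d).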

The species entered for a further assay is Homo sapiens. Nature of the assay: Selectivity ratio, Ki for human adrenergic alpha-1b receptor to Ki for human adrenergic alpha-1d receptor. An outline of the steps:
as §1

The Ki is a measure of affinity in units of concentration, obtained from inhibition or displacement. Take `CC(C)Oc1ccccc1N1CCN(C2CCC(N3C(=O)c4ccc5ccc(F)cc5c4C3=O)CC2)CC1` (stereo in doubt; 6g) [listing 1 of 2 here]: the Ki in assay [1] is 0.5 nM; in assay [2], 46.5 nM; in assay [3], 3.9 nM.

Turning to `CC(C)Oc1ccccc1N1CCN(C2CCC(N3C(=O)c4c(F)c(F)c(F)c(F)c4C3=O)CC2)CC1` (stereo not drawn), the Ratio Ki came out at 109 in assay [4] and 136 in the assay listed under Homo sapiens.

Regarding `CC(C)Oc1ccccc1N1CCN(C2CCC(N3C(=O)c4cccc(F)c4C3=O)CC2)CC1` (stereo in doubt; 6d) [listing 1 of 2 here], the Ki in assay [1] worked out at 14.9 nM; in assay [2], 127 nM; in assay [3] it was 1 nM.

`CC(C)Oc1ccccc1N1CCN(C2CCC(N3C(=O)c4ccc5ccc(F)cc5c4C3=O)CC2)CC1` (stereo in doubt; 6f) [listing 1 of 2 here]: the values for the Ki in assay [1], in assay [2] and in assay [3] were 16.4 nM, 269 nM and 15 nM, respectively.

`CC(C)Oc1ccccc1N1CCN(C2CCC(N3C(=O)c4cccc(F)c4C3=O)CC2)CC1` (stereo in doubt; 6d) [listing 2 of 2 here]: the Ratio Ki in assay [4] turned out to be 127; in the assay filed under Homo sapiens it was 9.

Consider `CC(C)Oc1ccccc1N1CCN(C2CCC(N3C(=O)c4ccc5ccc(F)cc5c4C3=O)CC2)CC1` (stereo in doubt; 6f) [listing 2 of 2 here], for which the Ratio Ki in assay [4] is 18; in the assay filed under Homo sapiens, 16.

`CC(C)Oc1ccccc1N1CCN(C2CCC(N3C(=O)c4cccnc4C3=O)CC2)CC1` (stereo not drawn): the Ki in assay [1] was 1.5 nM; in assay [3] it was 0.8 nM. Moreover, the results for the Ratio Ki (in assay [4]; in the assay listed under Homo sapiens) were 56 and 30, respectively.

With `CC(C)Oc1ccccc1N1CCN(C2CCC(N3C(=O)c4cccc(F)c4C3=O)CC2)CC1` (stereo in doubt; 6c) [listing 1 of 2 here], the Ratio Ki in assay [4] was determined as 90; in the assay listed under Homo sapiens, 200.

As for `CC(C)Oc1ccccc1N1CCN(C2CCC(N3C(=O)c4cccc(F)c4C3=O)CC2)CC1` (stereo in doubt; 6c) [listing 2 of 2 here], the Ki in assay [1] was found to be 0.09 nM; in assay [2], 18 nM; in assay [3], 0.2 nM.

As for `CC(C)Oc1ccccc1N1CCN(C2CCC(N3C(=O)c4ccncc4C3=O)CC2)CC1` (stereo not drawn), the values for the Ki in assay [1] and in assay [3] were 0.8 nM and 0.4 nM, respectively. The values for the Ratio Ki (in assay [4]; in the assay listed under Homo sapiens) were 56 and 28, respectively.

For the molecule `CC(C)Oc1ccccc1N1CCN(C2CCC(N3C(=O)c4ccc5ccc(F)cc5c4C3=O)CC2)CC1` (stereo in doubt; 6g) [listing 2 of 2 here], the Ratio Ki amounted to 12 in assay [4] and 93 in the assay listed under Homo sapiens.

As for `CC(C)Oc1ccccc1N1CCN(C2CCC(N3C(=O)c4cc(Cl)c(Cl)cc4C3=O)CC2)CC1` (stereo not drawn), in assay [1], the Ki amounted to 0.3 nM. Further, the figures for the Ratio Ki (in assay [4]; in the assay filed under Homo sapiens) were 401 and 3610, respectively.

`CC(C)Oc1ccccc1N1CCN(C2CCC(N3C(=O)c4ccc5ccccc5c4C3=O)CC2)CC1` (stereo not drawn): the Ki was found to be 0.2 nM in assay [1], 15 nM in assay [2] and 1.8 nM in assay [3]. For the same molecule, the results for the Ratio Ki (in assay [4]; in the assay listed under Homo sapiens) were 8 and 75, respectively.
